In ChEMBL document CHEMBL1926638, “Anti-cancer activity of 5-O-alkyl 1,4-imino-1,4-dideoxyribitols” (Bioorg Med Chem, 2011):
Calls of active or inactive are those of the source. The rule behind the calls is not given here.

What was measured:
Canavalia ensiformis = assay: Inhibition of jack beans alpha-mannosidase
SK-BR-3 [1] = assay: Cytotoxicity against human SKBR3 cells after 72 hrs by MTS assay; format: functional, cell-based
Method in brief: (§1)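 SKBR3 (HER2+ breast cancer) cells exposed to compound for 72 h; number of metabolically active cells read by MTS tetrazolium reduction. Values are means of duplicate wells.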

SK-BR-3 [2] = assay: Cytotoxicity against human SKBR3 cells assessed as cell viability 1 to 400 uM after 72 hrs by MTS assay; format: functional, cell-based; method in brief: as §1
Jurkat [3] = assay: Induction of apoptosis in human Jurkat cells assessed as cell death at 10 uM by annexin V-7AAD double staining based flow cytometric analysis; format: functional; conditions: TDE = time-dependent effect
Method in brief: (§2)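 JURKAT cells treated with compound. Apoptosis quantified by annexin-V/7-AAD staining and flow cytometry: early apoptotic = annexin V+7AAD−, late = annexin V+7AAD+. At 10 µM, a time course of cell death was also run.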

SK-BR-3 [4] = assay: Cytotoxicity against human SKBR3 cells assessed as cell death at 6.25 uM after 72 hrs by MTS assay; format: functional, cell-based
Jurkat [5] = assay: Induction of apoptosis in human Jurkat cells assessed as cell death at 10 uM after 24 hrs by annexin V-7AAD double staining based flow cytometric analysis; format: functional
Method in brief: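 Jurkat T-ALL cells exposed to 10 µM for 24 h (time-course series). Apoptosis quantified by annexin V and 7-AAD staining with flow cytometry. Early apoptotic = annexin V+/7AAD−, late apoptotic = annexin V+/7AAD+. Viability monitored in parallel by trypan blue exclusion. Values given as percent cell death.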

Jurkat [6] = assay: Induction of apoptosis in human Jurkat cells assessed as late apoptotic cells at 10 uM after 24 hrs by annexin V-7AAD double staining based flow cytometric analysis; format: functional; method in brief: as §2
Jurkat [7] = assay: Induction of apoptosis in human Jurkat cells assessed as early apoptotic cells at 10 uM after 24 hrs by annexin V based flow cytometric analysis; format: functional; method in brief: as §2
[8] = Induction of apoptosis in human CD34-positive and CD38-deficient hematopoietic progenitor cells assessed as cell death at 10 uM after 24 hrs by annexin V-7AAD double staining based flow cytometric analysis
[9] = Induction of apoptosis in human CD34-positive and CD38-deficient hematopoietic progenitor cells assessed as late apoptotic cells at 10 uM after 24 hrs by annexin V-7AAD double staining based flow cytometric analysis
[10] = Induction of apoptosis in human CD34-positive and CD38-deficient hematopoietic progenitor cells assessed as early apoptotic cells at 10 uM after 24 hrs by annexin V based flow cytometric analysis
SK-BR-3 [11] = assay: Cell cycle arrest in human SKBR3 cells assessed as accumulation in G0/G1 phase after 24 hrs by FITC-conjugated annexin-V propidium iodide based flow cytometric analysis; format: functional
Method in brief: (§3)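 SKBR3 cells treated with compound, then cell-cycle distribution examined (G0/G1 and S fractions); at higher concentrations DNA fragmentation and hypodiploid nuclei scored. Described as preliminary assays.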

SK-BR-3 [12] = assay: Cell cycle arrest in human SKBR3 cells assessed as reduction in S phase after 24 hrs by FITC-conjugated annexin-V propidium iodide based flow cytometric analysis; format: functional; method in brief: as §3
SK-BR-3 [13] = assay: Induction of apoptosis in human SKBR3 cells assessed as DNA fragmentation after 24 hrs by annexin-V propidium iodide based flow cytometric analysis; format: functional, cell-based; method in brief: as §3
SK-BR-3 [14] = assay: Induction of apoptosis in human SKBR3 cells assessed as hypodiploid cell nuclei appearance after 24 hrs by annexin-V propidium iodide based flow cytometric analysis; format: functional; method in brief: as §3
SK-BR-3 [15] = assay: Cytotoxicity in human SKBR3 cells assessed as increase in intracellular vacuolization after 6 to 12 hrs; format: functional, cell-based
[16] = Cytotoxicity against mouse BA/F3 cells expressing tyrosine kinase at <10 uM after 48 hrs by resazurin reduction assay; format: cell-based; conditions: baf3, 48 h
Method in brief: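 15 Ba/F3 models, each proliferating through engineered expression of a specific tyrosine kinase. Compound incubated 48 h at concentrations below 10 µM, read by resazurin reduction. 9-point IC50 curves in three independent experiments.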

Jurkat [17] = assay: Cytotoxicity against human Jurkat cells by trypan blue assay; format: functional, cell-based
Method in brief: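 JURKAT cells exposed to compound; viability monitored by Trypan blue exclusion.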

Jurkat [18] = assay: Induction of apoptosis in human Jurkat cells assessed as cell death at 100 uM after 24 hrs by annexin V-7AAD double staining based flow cytometric analysis; format: functional; method in brief: as §2
PBMC = assay: Induction of apoptosis in PBMC at 10 uM after 24 hrs by annexin-V and 7AAD double staining based flow cytometric analysis; format: cell-based

| Inhibition activity (Canavalia ensiformis) | SMILES | Activity (SK-BR-3 [1]) | Activity (SK-BR-3 [2]) | other results |
| --- | --- | --- | --- | --- |
| inactive | CCCCCOC[C@H]1NC[C@H](O)[C@@H]1O | – | – | – |
| inactive | CCCCCCCCCCOC[C@H]1NC[C@H](O)[C@@H]1O | Active | Active | – |
| inactive | CCCCCCCCCCCCCCCCCCOC[C@H]1NC[C@H](O)[C@@H]1O | Active | Active | – |
| inactive | CCCCCC/C=C\CCCCCCCCOC[C@H]1NC[C@H](O)[C@@H]1O | Active | Active | – |
| inactive | CCCCC/C=C\C/C=C\CCCCCCCCOC[C@H]1NC[C@H](O)[C@@H]1O | Active | Active | – |
| inactive | CCCCCCCCCCCCCCOC[C@H]1NC[C@H](O)[C@@H]1O | – | – | – |
| inactive | CCCCCCCOC[C@H]1NC[C@H](O)[C@@H]1O | – | inactive | – |

The next lines start with the compound.

| SMILES | Inhibition activity (Canavalia ensiformis) | Activity (SK-BR-3 [1]) | Activity (SK-BR-3 [2]) | other results |
| --- | --- | --- | --- | --- |
| O[C@H]1[C@@H](O)CN[C@@H]1COCc1ccccc1 | inactive | – | inactive | – |
| CCCCCCCC/C=C\CCCCCCCCOC[C@H]1NC[C@H](O)[C@@H]1O | – | – | – | Activity (Jurkat [3]): tde; IC50 (SK-BR-3 [1]; SK-BR-3, 72 h): 2 µM; Activity (SK-BR-3 [4]): Active; Activity (Jurkat [5]): 100%; Activity (Jurkat [6]): 60%; Activity (Jurkat [7]): 40%; Activity [8]: 60%; Activity [9]: 40%; Activity [10]: 20%; Activity (SK-BR-3 [11]): Active; Activity (SK-BR-3 [12]): Active; Activity (SK-BR-3 [13]): Active; Activity (SK-BR-3 [14]): Active; Activity (SK-BR-3 [15]): Active; Activity [16]: Non-toxic; IC50 (Jurkat [17]): 8 µM |
| C=CCCCOC[C@H]1NC[C@H](O)[C@@H]1O | inactive | – | – | – |
| O[C@H]1[C@@H](O)CN[C@@H]1COCc1ccc(-c2ccccc2)cc1 | Active | – | Active | Activity (Jurkat [18]): Active |
| CC/C=C\C/C=C\C/C=C\CCCCCCCCOC[C@H]1NC[C@H](O)[C@@H]1O | inactive | Active | Active | – |
| OC[C@H]1NC[C@H](O)[C@@H]1O [IMINORIBITOL] | – | – | inactive | Activity (Jurkat [5]): inactive; Activity (Jurkat [17]): inactive; Activity (PBMC): Non-toxic |
